Test results taken from the EternaBench riboswitch data.

System: MS2 coat protein
Assay: apparent Kd, MS2 coat protein; higher = weaker binding; RNA-MaP array; FMN 200 µM where present
Procedure, shortened: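 Binding was read on Illumina sequencing-chip clusters where stalled E. coli RNA polymerase had transcribed each design. A titration of SNAP-549-labelled MS2 coat protein began at 0.7 or 1.5 nM and doubled to 3 µM, once without ligand and once with constant ligand, in 100 mM Tris-HCl pH 7.5, 80 mM KCl, 4 mM MgCl2, BSA, DTT, yeast tRNA and Tween-20. The apparent Kd is the median of filtered per-cluster binding-curve fits, based on green signal normalised to red-channel RNA signal and control-cluster median Fmax.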

[1] = designed as: OFF switch for flavin mononucleotide, no ligand
[2] = ligand present: flavin mononucleotide, designed as: OFF switch for flavin mononucleotide
[3] = designed as: ON switch for flavin mononucleotide, no ligand
[4] = ligand present: flavin mononucleotide, designed as: ON switch for flavin mononucleotide

Sequence | apparent Kd [1] | apparent Kd [2] | apparent Kd [3] | apparent Kd [4]
AUGCCGUGCAGAGCGCGACGGCGAACAUGAGGAUCACCCAUGUAGGAUAUACUACACAAAGUGUAGUAGAAGGACGUGCGACAA | 24.6 nM | 38.6 nM |  | 
GCACUGGAUGUAGGAUAUCAGGACGAUAAGUCCUGAGAAGGACAUGAGGAUCACCCAUGUGAAUAAACCAGUGCAAAUAAUAUA | 12.5 nM | 32.3 nM |  | 
GUGAAACAUGAGGAUCACCCAUGUGAGGAUAUGAUACUAUGUACUUCGGUACAUAGUAUCAGAAGGCACAGUGA | 96.1 nM | 282 nM |  | 
ACGACAAAAGUCGAACGAUGUAGCAGAAGGACAUGAGGAUCACCCAUGUAAAAUGUAACAGCCAUGUAGGAUAUGCUACAUCGA | 31.4 nM | 288 nM |  | 
GUGCAUUACGAGAAGGCGUACUGGUGAAUAUAAAACGACAAAGGUACAUGAGGAUCACCCAUGUACGAGGAUAUCGAUUUGGCU | 11 nM | 39.7 nM |  | 
GGCGAACAGGCUAACAUGAGGAUCACCCAUGUGGACUCAUGGUAGGAUAUGCUCAUCAAAGAUGAGCAGAAGGGCCGGUGAGCC |  |  | 54.8 nM | 463 nM
UGUAUGGACAGAGGAUAUACGUGCUAGAGAUACUAGCUACAAAUCCUUACAUGAGGAUCACCCAUGUAGAAGGCUGUCCAUACU | 19.1 nM | 39.4 nM |  | 
AAGUCGUGAGGAUAUACAUGGAUAUACAUUUAUGUAGACCUACAUGAGGAUCACCCAUGUAGAAGGCACGAAUA | 45.4 nM | 115 nM |  | 
GACAUGAGGAUCACCCAUGUCCAUGCAAGAGUAGUUGAGACCAGAAGGACCUUGCGGAGCGCAGGGUAGGAUAUGGAGCCCUCA |  |  | 36.3 nM | 8.75 nM
AAACCCUGAGGAUAUACAUAACAACAAAGCCUCACGUGCCAACAUGAGGAUCACCCAUGUAGAAGGCAGGCCAA | 12.8 nM | 41.7 nM |  | 
GUAUUACAUGAGGAUCACCCAUGUGAGGAUAUCGAUGUAACUAGCAGCGUGCGGGACUCGAGAAGGCACUUGGA | 49.1 nM | 142 nM |  | 
UGAUAACAUGUAGGAUAUCCAGCAUUGACCAUCGGAGAAGGACAUGAGGAUCACCCAUGUACCGAUACAAUGGGAUAAGGGAAU | 16.1 nM | 18.6 nM |  | 
GUGUACAGAGGAUAUGCACGAGUAGUUACGAAAGUAACUAUACAUGAGGAUCACCCAUGUAGAAGGCUGUACAC | 13.5 nM | 16.6 nM |  | 
UGGUUCUAGGGAGGAUAUGGGAAGAUACAUGAGGAUCACCCAUGUUUAAGAAUGCCGAGAGGCAACUAGAAGGCCCUAGUACCU |  |  | 406 nM | 20.3 nM
GUCAUGUUAGGAUAUCUGACAUGUGACUUCGGUCACUGUCCAGAGAAGGAACAUGAGGAUCACCCAUGUUGGAC | 55.6 nM | 63.9 nM |  | 
UGGUUGUGUGUUAGGAUAUGGUUUGGUGUUUCGGGCUAGAAGGGACAUGAGGAUCACCCAUGUGGCUGGCGGGU | 72.6 nM | 58.1 nM |  | 
AAAUAGUUAGGAUAUACAUGAGGAUCACCCAUGUGGACUGAUGGCGCUUGAUUCAGUGGUAGAAGGGACUCAAA | 45.9 nM | 69.2 nM |  | 
CCCUGAGAUUGGUUAAUUGGCUGAUAGGAUAUCCUCGGACAUGAGGAUCACCCAUGUUAACUAUUGGAGAAGGGUCAGCGAAAG |  |  | 607 nM | 90.2 nM
GAUCCACAUGAGGAUCACCCAUGUGAGGAUAUGAUACUAUGUACUUCGGUACAUAGUAUCAGAAGGCACAGGUC | 51.4 nM | 160 nM |  | 
UCGAGUCAUGAGAAGGACUGAUGUUACAUGAGGAUCACCCAUGUCAUGGGUAGGAUAUCAUUGACACGGCUGUACCUCUCUUAC |  |  | 196 nM | 47.7 nM
GUAUUGAGAUAAGGAUAUAAGUCUAUGACAUGAGGAUCACCCAUGUGUGUUUUAGAAGGUAUUUCGGUAAUAUUGUUACAGUAA |  |  | 17.7 nM | 9.95 nM
UGGUGCGAGCUAUCGCAUGACUGGGAGGAUAUGACAUGAGGAUCACCCAUGUGGGAUCUAAAUUGUCAGAAGGCUCGAUCUGGG | 346 nM | 102 nM |  | 
UUUUUGUGAGGAUAUUAGUAGUAAAUAAAUAAAAUUACUACUGAGAAGGCACAUGAGGAUCACCCAUGUUCCUC | 33.6 nM | 254 nM |  | 
AAAAUGUCAGGAUAUGCGAAGGCGUCUGAUAGACGAGGCUAGCAGAAGGGACAUGAGGAUCACCCAUGUAAAAA | 52.6 nM | 152 nM |  | 
GCCAGAGGAGGAUAUCUAAUAUAUCACAUGAGGAUCACCCAUGUCCAGCGAAAGCUGGAGGGAGAAGGCCUCUGGC | 149 nM | 29.8 nM |  | 
GAGGAGCAAGGAUAUACGAGGAUAUGGUAGGUUGGAGAGUGACAUGAGGAUCACCCAUGUAGAAGGUGCGAGGG | 66.7 nM | 55.9 nM |  | 
GUUCUGCCUCCUGCCGGAACAUGAGGAUCACCCAUGUUGCCUGAGGAUAUCCUAUGGCGUCCACAGGAGAAGGCAGGCAGCAUA | 18.6 nM | 19.6 nM |  | 
AGCCGGGCCCAGAAGGUGCCAGCGAGAGCUGCACAUGAGGAUCACCCAUGUUGUCGGUGACGACGCAAGGAUAUGGGCCCGGCU |  |  | 22.7 nM | 7.17 nM

Sequence | apparent Kd [1] | apparent Kd [2] | apparent Kd [3] | apparent Kd [4]
UUGGCAACGUAGAAGGGUGACAUGAGGAUCACCCAUGUGCCGAUAUAUCUCGAGAUAUGUCGGCCACAGGAUAUACGUGCCAUC |  |  | 35.9 nM | 35.2 nM
GACGUACAUGAGGAUCACCCAUGUACAAACGUACAAGGAUAUGUGUGGAAACCGUACUAUACAGAAGGUGUUUGUC |  |  | 14.3 nM | 14.1 nM
CCGAUGAUAGGACAGGAUAUGACUGUCGUCACAUGAGGAUCACCCAUGUCCCGGCAAUGCCACCGUUAGAAGGGUCCCAUCUCGG |  |  | 19.1 nM | 16.3 nM
CCUCUACAUGAGGAUCACCCAUGUGAGGAUAUCAAAGCCAGAGCGGAUCUCUGGUCCAUGAGAAGGUGCAUGGU | 20.4 nM | 89.6 nM |  | 
GCGAUUAAGUAGAAGGUACGUUAUAAGUCAAUGUAAGGAUAUACUGACAUGAGGAUCACCCAUGUUUAAUUUGUUUACUGUCGC |  |  | 7.34 nM | 5.7 nM
ACAUACUUUCGAGGAUAUCGGUGAUAAAUUUUACGAGAAGGCGAUAAAAGAUAUAAUCUUAUAAACAUGAGGAUCACCCAUGUA |  |  | 25.5 nM | 23.9 nM
ACAAAUUCUGACAUGAGGAUCACCCAUGUUAGAUUGUUAUGUCAGGAUAUUAUCUGGCAACCAGAUGAGAAGGGACGAUUUGUG |  |  | 10.6 nM | 7.15 nM
AUGCUAUACGAAGGAUAUGGUUACAUGAGGAUCACCCAUGUUAUGAUUGGUUACUUGUUUAGUUUCCAGAAGGUCGUAUAGCUA | 58.1 nM | 232 nM |  | 
UGAUCUUACAUGAGGAUCACCCAUGUAGACCAGUAACUAACCAGAAGGCACGUAGAGUAAAACAGUGAGGAUAUGGAUGACAUA |  |  | 6.66 nM | 5.5 nM
AGAAACUACGAGAAGGACAAAAACGGUGCCGCAAACAUGAGGAUCACCCAUGUAGGAUAUCGUAGUUUCAGGAUCGUGAGAUCA | 14.2 nM | 84.7 nM |  | 
CGUAGUUGGUAAGGAUAUCCUACACUGUUCUGACCCGUGCAAGCUACAUGAGGAUCACCCAUGUGGGAGAAGGUGCGUCAACGC | 18.4 nM | 19.6 nM |  | 
UGUUGUAUUACAGGAUAUCUAAUAUUUUUAUUUAGAGAAGGGUAUUCACAUGAGGAUCACCCAUGUAUAUACGAGGAAGUUGUG |  |  | 34.3 nM | 38.1 nM
GAGUGCUGAGGAUAUACAUGAGGAUCACCCAUGUGCUUCAACUAGGAGACUAGUAUUGGUAGAAGGCAGUACUC | 16.5 nM | 104 nM |  | 
GGUCGUAAGGAGAAGGGCUACUGGUUGAAACCUGCGGCCUCUGGAACAUGAGGAUCACCCAUGUAGCAGGAUAUCCUUGCGUGA | 188 nM | 45.3 nM |  | 
CAUAUAGUUUGAGGAUAUUCAUGCACUGUAUACGGAGAAGGCAAACUAUCAUGUGGACAUGAGGAUCACCCAUGUAGUGACCAG |  |  | 54.2 nM | 41 nM
AGCUAAAACGAAGGAUAUACUGACAUGAGGAUCACCCAUGUCUACAUGAUUUAUUGUGAUCACAUGUAGAAGGUCGUACUAACA |  |  | 74.4 nM | 27.7 nM
UAUAUAUAGUAAGGAUAUGUAUAUAAUUUAUAAACAGAAGGUACUGACAUGAGGAUCACCCAUGUUUUAGUGUGGGCAUGUAGA | 72.8 nM | 141 nM |  | 
AAGAGAAAAGCAGGAUAUCUAUAGGCUCCUUAACAUGAGGAUCACCCAUGUAGAGAAGGGCUAAGACCGACUCUUCGGAGUUGA | 9.23 nM | 27.6 nM |  | 
UAUUAAUGCAAGGAUAUGCUUUUAAUUUUUUUUGCAGAAGGUGCAACAUGAGGAUCACCCAUGUUUCAGGGUAU | 42.1 nM | 57.6 nM |  | 
CCUCCGUAUGAGGAUAUCGUCCAGGAAACUGGACGAGAAGGCAUGACAUGAGGAUCACCCAUGUUAAAGUGAUG | 21.4 nM | 58.4 nM |  | 
ACAGCCGUCUAGAAGGGCGUAACUAAUUCCUACGUAGGAUAUGGACGGACAUGAGGAUCACCCAUGUUUGCAUUCCUCGUGGUA | 7.74 nM | 8.46 nM |  | 
GGGCAAUUAGGAUAUACAUGAGGAUCACCCAUGUGGAAGCCCGGACAGGUAAUCCACUGUAGAAGGGAUUGCCA | 12 nM | 13.3 nM |  | 
UUGAGUUAGCAGGAUAUGGGCAGCAGGAUGCUUCCAGAAGGGCUGACAUGAGGAUCACCCAUGUUCCCAUGCUU | 47.7 nM | 63.6 nM |  | 
UUUCCCUGUGUGAGGAUAUACUUGUUUGGGUUUUUGUAGAAGGCACAUGAGGAUCACCCAUGUAUUUUGUCGUG | 43.1 nM | 111 nM |  | 
GGUCCAUCAUGAGGAUAUGGCACCUUAUUGGUGCCAGAAGGCAUGUCUAUAGACAUGAGGAUCACCCAUGUAAUAAAUUGGACC |  |  | 790 nM | 46.4 nM
UCGAUCGGAGGAUAUGCUAAUGCAACUACUGCAGUUUCAAAACAUGAGGAUCACCCAUGUAGAAGGCCGAUAUA | 17 nM | 15.6 nM |  | 
UGUGUGUGACAGGAUAUGCUGGUUGUGUGGCGGGUAGAAGGGUCUACAUGAGGAUCACCCAUGUGGCCGGUUGG | 22.8 nM | 21.5 nM |  | 
